Results from ChEMBL document CHEMBL1147863, “Synthesis, antimicrobial activities and cytogenetic studies of newer diazepino quinoline derivatives via Vilsmeier-Haack reaction” (2007).
Activity calls are given as the source filed them. The calls are words filed in the database; no cut-off is given here.

Key:
Alternaria macrospora [1] = assay: Antifungal activity against Alternaria macrospora at 1% (w/v) concentration by disc diffusion method; format: functional
How it was run: (§1)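 Potato dextrose agar plates were seeded with a spore suspension (10⁶ spores/mL). Compounds in acetone at a final 0.5%, 1% or 2% w/v were loaded onto 5 mm filter-paper discs. Plates were incubated at 28 ± 2 °C for four days. Zone diameter was measured after subtracting the acetone-only plate zone, with carbendazim as standard.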

Talaromyces funiculosus [2] = assay: Antifungal activity against Penicillium funiculosum at 0.5% (w/v) concentration by disc diffusion method; format: functional; how it was run: as §1
Aeromonas hydrophila [3] = assay: Antibacterial activity against Aeromonas hydrophila at 0.25% (w/v) concentration after 24 hrs by disc diffusion method; format: functional
How it was run: (§2)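 Disc diffusion on nutrient agar (pH 7.5 ± 0.2) swabbed with bacterial culture; compounds dissolved in chloroform at 0.125%, 0.25% or 0.5% w/v, soaked onto 5 mm filter paper discs placed on seeded plates. Incubated 35 ± 2 °C, 24 h; inhibition zone diameter (mm) measured, minus zone from solvent-only plate.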

Fusarium oxysporum [4] = assay: Antifungal activity against Fusarium oxysporum at 0.5% (w/v) concentration by disc diffusion method; format: functional; how it was run: as §1
Salmonella typhi [5] = assay: Antibacterial activity against Salmonella typhi at 0.25% (w/v) concentration after 24 hrs by disc diffusion method; format: functional, Salmonella enterica subsp. enterica serovar Typhi
How it was run: (§3)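 Disc diffusion on nutrient agar (pH 7.5 ± 0.2) swabbed with bacteria. Compounds were dissolved in chloroform at a final 0.125%, 0.25% or 0.5% w/v and loaded onto 5 mm filter-paper discs. Plates were incubated at 35 ± 2 °C for 24 h. The inhibition-zone diameter (mm) was reported after subtracting the zone of the solvent-only plate.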

Talaromyces funiculosus [6] = assay: Antifungal activity against Penicillium funiculosum at 1% (w/v) concentration by disc diffusion method; format: functional; how it was run: as §1
Aspergillus flavus [7] = assay: Antifungal activity against Aspergillus flavus at 0.5% (w/v) concentration by disc diffusion method; format: functional; how it was run: as §1
Salmonella typhi [8] = assay: Antibacterial activity against Salmonella typhi at 0.125% (w/v) concentration after 24 hrs by disc diffusion method; format: functional, Salmonella enterica subsp. enterica serovar Typhi; how it was run: as §3
[9] = Induction of chromosomal aberration in human peripheral blood leukocytes assessed as number of chromatid gaps at 20 ug/mL after 24 hrs; format: functional, Leukocyte
How it was run: (§4)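 Leukocytes from venous blood of three healthy non-smoking male donors, cultured at 37 °C for 72 h in McCoy's 5a with AB serum and PHA. Compound in 1% acetone was added at 0, 24 or 48 h after culture initiation (72, 48 or 24 h exposure), with water and acetone controls and triplicate cultures. Colchicine was added before harvest, then KCl hypotonic, fixation and Giemsa staining. Gaps and breaks were counted in 350 metaphases per treatment.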

Alternaria macrospora [10] = assay: Antifungal activity against Alternaria macrospora at 2% (w/v) concentration by disc diffusion method; format: functional; how it was run: as §1
[11] = Induction of chromosomal aberration in human peripheral blood leukocytes assessed as number of chromatid breaks at 20 ug/mL after 24 hrs; format: functional, Leukocyte; how it was run: as §4
Fusarium oxysporum [12] = assay: Antifungal activity against Fusarium oxysporum at 1% (w/v) concentration by disc diffusion method; format: functional; how it was run: as §1
Aspergillus flavus [13] = assay: Antifungal activity against Aspergillus flavus at 1% (w/v) concentration by disc diffusion method; format: functional; how it was run: as §1
[14] = Induction of chromosomal aberration in human peripheral blood leukocytes assessed as number of chromatid breaks at 20 ug/mL after 48 hrs; format: functional, Leukocyte; how it was run: as §4
Aeromonas hydrophila [15] = assay: Antibacterial activity against Aeromonas hydrophila at 0.5% (w/v) concentration after 24 hrs by disc diffusion method; format: functional; how it was run: as §2
Talaromyces funiculosus [16] = assay: Antifungal activity against Penicillium funiculosum at 2% (w/v) concentration by disc diffusion method; format: functional; how it was run: as §1
[17] = Induction of chromosomal aberration in human peripheral blood leukocytes assessed as number of chromatid gaps at 20 ug/mL after 48 hrs; format: functional, Leukocyte; how it was run: as §4
Escherichia coli [18] = assay: Antibacterial activity against Escherichia coli at 0.125% (w/v) concentration after 24 hrs by disc diffusion method; format: functional; how it was run: as §2
Escherichia coli [19] = assay: Antibacterial activity against Escherichia coli at 0.5% (w/v) concentration by after 24 hrs by disc diffusion method; format: functional; how it was run: as §2
Salmonella typhi [20] = assay: Antibacterial activity against Salmonella typhi at 0.5% (w/v) concentration after 24 hrs by disc diffusion method; format: functional, Salmonella enterica subsp. enterica serovar Typhi; how it was run: as §3
Aeromonas hydrophila [21] = assay: Antibacterial activity against Aeromonas hydrophila at 0.125% (w/v) concentration after 24 hrs by disc diffusion method; format: functional; how it was run: as §2
Fusarium oxysporum [22] = assay: Antifungal activity against Fusarium oxysporum at 2% (w/v) concentration by disc diffusion method; format: functional; how it was run: as §1
Alternaria macrospora [23] = assay: Antifungal activity against Alternaria macrospora at 0.5% (w/v) concentration by disc diffusion method; format: functional; how it was run: as §1
Escherichia coli [24] = assay: Antibacterial activity against Escherichia coli at 0.25% (w/v) concentration after 24 hrs by disc diffusion method; format: functional; how it was run: as §2
Aspergillus flavus [25] = assay: Antifungal activity against Aspergillus flavus at 2% (w/v) concentration by disc diffusion method; format: functional; how it was run: as §1

SMILES	inhibition zone (IZ) (Alternaria macrospora [1])	inhibition zone (IZ) (Talaromyces funiculosus [2])	inhibition zone (IZ) (Aeromonas hydrophila [3])	inhibition zone (IZ) (Fusarium oxysporum [4])	inhibition zone (IZ) (Salmonella typhi [5])	inhibition zone (IZ) (Talaromyces funiculosus [6])	inhibition zone (IZ) (Aspergillus flavus [7])	inhibition zone (IZ) (Salmonella typhi [8])	Activity [9]	inhibition zone (IZ) (Alternaria macrospora [10])	Activity [11]	inhibition zone (IZ) (Fusarium oxysporum [12])	inhibition zone (IZ) (Aspergillus flavus [13])	inhibition zone (IZ) (Aeromonas hydrophila [15])	inhibition zone (IZ) (Talaromyces funiculosus [16])	inhibition zone (IZ) (Escherichia coli [19])	inhibition zone (IZ) (Salmonella typhi [20])	inhibition zone (IZ) (Aeromonas hydrophila [21])	inhibition zone (IZ) (Fusarium oxysporum [22])	inhibition zone (IZ) (Alternaria macrospora [23])	other results
Cc1ccc(C)c2c(Cl)c3c(nc12)C=CNN=C3	11 mm	5 mm	8 mm	4 mm	9 mm	10 mm	4 mm	5 mm	2%	17 mm	0.9%	11 mm	9 mm	11 mm	17 mm	9 mm	14 mm	4 mm	15 mm	7 mm	Activity [14]: 0.3%; Activity [17]: 0.9%; inhibition zone (IZ) (Escherichia coli [18]): 2 mm; inhibition zone (IZ) (Escherichia coli [24]): 5 mm; inhibition zone (IZ) (Aspergillus flavus [25]): 16 mm
Cc1ccc2c(Cl)c3c(nc2c1)C=CNN=C3	10 mm	3 mm	9 mm	3 mm	9 mm	6 mm	4 mm	4 mm	1.1%	12 mm	0.6%	7 mm	7 mm	12 mm	11 mm	5 mm	13 mm	5 mm	11 mm	4 mm	Activity (Escherichia coli [18]): inactive; inhibition zone (IZ) (Escherichia coli [24]): 1 mm; inhibition zone (IZ) (Aspergillus flavus [25]): 11 mm
